According to ChEMBL document CHEMBL1143988, “11-(pyridinylphenyl)steroids--a new class of mixed-profile progesterone agonists/antagonists” (Bioorg Med Chem, 2008):

How the values were obtained:
Type in all cases: functional, cell-based
[1] = molecular target: T1, Progesterone receptor (Homo sapiens) (UniProt P06401); test: Agonist activity at human PRB expressed in CHO cells relative to Org 2058
T1 sequence (whole entry): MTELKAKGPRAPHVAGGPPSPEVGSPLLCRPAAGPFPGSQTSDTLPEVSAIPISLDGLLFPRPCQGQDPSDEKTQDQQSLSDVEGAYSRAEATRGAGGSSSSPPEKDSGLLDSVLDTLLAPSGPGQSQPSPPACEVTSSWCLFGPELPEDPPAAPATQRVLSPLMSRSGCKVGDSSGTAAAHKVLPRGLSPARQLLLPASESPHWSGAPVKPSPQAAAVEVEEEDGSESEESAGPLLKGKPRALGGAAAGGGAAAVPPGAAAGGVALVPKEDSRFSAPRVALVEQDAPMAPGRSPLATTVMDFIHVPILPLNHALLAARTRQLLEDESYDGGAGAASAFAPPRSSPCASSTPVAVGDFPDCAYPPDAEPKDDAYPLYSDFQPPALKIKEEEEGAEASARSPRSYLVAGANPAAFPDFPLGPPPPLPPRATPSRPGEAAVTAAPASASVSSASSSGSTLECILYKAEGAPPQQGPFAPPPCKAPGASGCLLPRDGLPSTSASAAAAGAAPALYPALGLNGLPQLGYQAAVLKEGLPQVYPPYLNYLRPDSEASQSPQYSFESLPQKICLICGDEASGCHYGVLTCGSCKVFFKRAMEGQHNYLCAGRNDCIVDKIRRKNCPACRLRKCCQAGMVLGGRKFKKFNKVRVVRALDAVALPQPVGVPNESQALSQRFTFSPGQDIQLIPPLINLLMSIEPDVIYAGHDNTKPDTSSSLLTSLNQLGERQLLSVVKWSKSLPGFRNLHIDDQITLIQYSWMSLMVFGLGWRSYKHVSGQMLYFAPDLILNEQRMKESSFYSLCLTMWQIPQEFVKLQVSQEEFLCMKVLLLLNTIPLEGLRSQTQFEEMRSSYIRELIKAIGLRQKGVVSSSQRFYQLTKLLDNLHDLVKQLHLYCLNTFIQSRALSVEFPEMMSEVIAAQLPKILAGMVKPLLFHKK

[2] = molecular target: T2, Progesterone receptor (Homo sapiens, UniProt P06401); test: Antagonist activity at human PRB expressed in CHO cells assessed as inhibition of Org 2058 induced-transactivation
T2 sequence (P06401 whole entry): T1 sequence (whole entry)
In short: (§1)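 PR-B-mediated luciferase transactivation antagonist mode, run in the same setting as the agonist assay, with 0.1 nM Org 2058 as inducer; IC50 taken from inhibition of luciferase induction. Efficacy given relative to the antagonist Org 31710, whose effect is set to 100%.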

[3] = molecular target: T1, Progesterone receptor (Homo sapiens); test: (§2) Antagonist activity at human PRB expressed in CHO cells assessed as inhibition of Org 2058 induced-transactivation relative to Org 31710; in short: as §1
[4] = molecular target: T2, Progesterone receptor; test: as §2; in short: as §1
[5] = molecular target: T2, Progesterone receptor; test: Agonist activity at human PRB expressed in CHO cells

Compound	Efficacy [1] [%]	IC50 [2] [nM]	Efficacy [3] [%]	IC50 [4] [nM]	EC50 [5] [nM]
C=C[C@@H]1C[C@H]2[C@@H]3CCC4=CC(=O)CCC4=C3[C@@H](c3ccc(-c4cccnc4)cc3)C[C@]2(C)[C@H]1C(=O)C1CC1	47	0.61	38		
COc1ccc(-c2ccc([C@H]3C[C@]4(C)[C@@H](C(=O)C5CC5)CC[C@H]4[C@@H]4CCC5=CC(=O)CCC5=C43)cc2)cn1	28	0.43	57		
C=C[C@@H]1C[C@H]2[C@@H]3CCC4=CC(=O)CCC4=C3[C@@H](c3ccc(-c4ccc(OC)nc4)cc3)C[C@]2(C)[C@H]1C(=O)C1CC1	41	0.98	45		
C[C@@H]1C[C@H]2[C@@H]3CCC4=CC(=O)CCC4=C3[C@@H](c3ccc(-c4ccncc4)cc3)C[C@]2(C)[C@H]1C(=O)C1CC1	56	2.5	27		
C[C@@H]1C[C@H]2[C@@H]3CCC4=CC(=O)CCC4=C3[C@@H](c3ccc(-c4ccccn4)cc3)C[C@]2(C)[C@H]1C(=O)C1CC1	49	14.8	33		
C[C@@H]1C[C@H]2[C@@H]3CCC4=CC(=O)CCC4=C3[C@@H](c3ccc(-c4ccc(Cl)nc4)cc3)C[C@]2(C)[C@H]1C(=O)C1CC1	47	0.47	43		
C=C1CCO[C@]12CC[C@H]1[C@@H]3CCC4=CC(=O)CCC4[C@H]3[C@@H](c3ccc(N(C)C)cc3)C[C@@]12C (stereo partly drawn)				0.2	
C[C@@H]1C[C@H]2[C@@H]3CCC4=CC(=O)CCC4=C3[C@@H](c3ccc(-c4ccc(F)nc4)cc3)C[C@]2(C)[C@H]1C(=O)C1CC1	51	8.48	50		
CC(=O)O[C@]1(C(C)=O)CC[C@H]2[C@@H]3CCC4=CC(=O)CCC4=C3[C@@H](c3ccc(N(C)C)cc3)C[C@@]21C [ULIPRISTAL ACETATE]		0.2	100		> 100
C[C@@H]1C[C@H]2[C@@H]3CCC4=CC(=O)CCC4=C3[C@@H](c3ccc(-c4cnc5ccccc5c4)cc3)C[C@]2(C)[C@H]1C(=O)C1CC1	50	3.14	24		
C[C@@H]1C[C@H]2[C@@H]3CCC4=CC(=O)CCC4=C3[C@@H](c3ccc(-c4ncccn4)cc3)C[C@]2(C)[C@H]1C(=O)C1CC1	52	3.25	> 27		
CC[C@@H]1C[C@H]2[C@@H]3CCC4=CC(=O)CCC4=C3[C@@H](c3ccc(-c4cccnc4)cc3)C[C@]2(C)[C@H]1C(=O)C1CC1	34	0.6	53		
COC[C@]1(OC)CC[C@H]2[C@@H]3CCC4=CC(=O)CCC4=C3[C@@H](c3ccc(/C=N/O)cc3)C[C@@]21C [ASOPRISNIL]		0.2	97		> 100
C[C@]12C[C@H](c3ccc(-c4cccnc4)cc3)C3=C4CCC(=O)C=C4CC[C@H]3[C@@H]1CC[C@]2(C)C(=O)C1CC1	38	0.13	58		
C[C@]12C[C@H](c3ccc(-c4cccnc4)cc3)C3=C4CCC(=O)C=C4CC[C@H]3[C@@H]1CC[C@@H]2C(=O)C1CC1	36	0.75	66		
C[C@@H]1C[C@H]2[C@@H]3CCC4=CC(=O)CCC4=C3[C@@H](c3ccc(-c4ccnnc4)cc3)C[C@]2(C)[C@H]1C(=O)C1CC1	51	3.64	37		0.36
CN(C)c1ccc([C@H]2C[C@@]3(C)[C@@H](CC[C@@]34CCCC4=O)[C@@H]3CCC4=CC(=O)CCC4=C32)cc1				0.2	
COc1ccc(-c2ccc([C@H]3C[C@@]4(C)[C@@H](C[C@@H](C)[C@@H]4C(=O)C4CC4)[C@@H]4CCC5=CC(=O)CCC5=C43)cc2)cn1	42	0.63	59		
C[C@@H]1C[C@H]2[C@@H]3CCC4=CC(=O)CCC4=C3[C@@H](c3ccc(-c4cccnc4)cc3)C[C@]2(C)[C@H]1C(=O)C1CC1	49	0.27	46		
C[C@@H]1C[C@H]2[C@@H]3CCC4=CC(=O)CCC4=C3[C@@H](c3ccc(-c4cnccn4)cc3)C[C@]2(C)[C@H]1C(=O)C1CC1	54	1.3	35		
C[C@]12C[C@H](c3ccc(-c4cccnc4)cc3)C3=C4CCC(=O)C=C4CC[C@H]3[C@@H]1CCC21CCCC1=O (stereo partly drawn)	17	0.33	71		0.29
COc1ccc(-c2ccc([C@H]3C[C@@]4(C)[C@@H](CCC45CCCC5=O)[C@@H]4CCC5=CC(=O)CCC5=C43)cc2)cn1 (stereo partly drawn)	20	0.55	62		0.15
CC[C@@H]1C[C@H]2[C@@H]3CCC4=CC(=O)CCC4=C3[C@@H](c3ccc(-c4ccc(OC)nc4)cc3)C[C@]2(C)[C@H]1C(=O)C1CC1	42	7.89	52		
